# Columns and labels:
# MCF7 [1] = assay: Cytotoxicity against human MCF7 cells by MTT microassay; assay type: functional, cell-based
# Outline: (§1)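 MTT microassay in cultured human tumour cells from ATCC. Compounds were dissolved in DMSO and diluted in culture medium to 0.1% DMSO. Controls received medium with 0.1% DMSO, and 5-fluorouracil was the positive control. IC50 is given as mean ± SD, n = 3.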
# [2] = Inhibition of histamine release from rat mast cells; assay type: functional; design: Inhibition: concentration or dose not given beside the values; conditions: for IC50: Rattus norvegicus
# [3] = Cytotoxicity against human Hep 3B cells by MTT microassay; assay type: functional, cell-based, Hep 3B2; conditions: Hep3B; outline: as §1
# Neutrophil [4] = assay: Inhibition of 5 ug/ml CB-stimulated Lysozyme release from rat neutrophils; assay type: functional, cell-based; conditions: for IC50: Rattus norvegicus, Neutrophil
# Outline: (§2)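 Rat neutrophils were stimulated with fMLP plus cytochalasin B, and β-glucuronidase and lysozyme release were measured. Trifluoperazine was the positive control. IC50 is mean ± SD, n = 3; where IC50 exceeds 30, % inhibition at 30 is shown.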
# RAW [5] = assay: Inhibition of 1 ug/ml LPS-stimulated TNFalpha accumulation in RAW 264 cells after 24 hrs; assay type: functional, cell-based, Mus musculus; conditions: for IC50: Mus musculus, RAW, 24 h
# Outline: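 RAW 264.7 cells were activated with LPS, and TNF-α formation in the culture medium was measured. Genistein was the positive control. Results are mean ± SD, n = 3.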
# HT-29 = assay: Cytotoxicity against human HT29 cells by MTT microassay; assay type: functional, cell-based; outline: as §1
# Neutrophil [6] = assay: Inhibition of 0.3 uM fMLP-stimulated superoxide anion generation in rat neutrophils; assay type: functional, cell-based; conditions: for IC50: Rattus norvegicus, Neutrophil
# Outline: (§3)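 Rat neutrophils, with superoxide anion generation triggered by either fMLP combined with cytochalasin B or by PMA (3 nM).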
# A549 = assay: Cytotoxicity against human A549 cells by MTT microassay; assay type: functional, cell-based; outline: as §1
# [7] = Inhibition of beta-glucuronidase release from rat mast cells; assay type: functional; design: Inhibition: concentration or dose not given beside the values; conditions: for IC50: Rattus norvegicus
# RAW [8] = assay: Inhibition of 1ug/ml LPS-stimulated nitirc oxide accumulation in RAW 264 cells after 24 hrs; assay type: functional, cell-based, Mus musculus; conditions: for IC50: Mus musculus, RAW, 24 h
# Outline: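 RAW 264.7 cells were activated with LPS for 24 h. NO was measured as nitrite accumulated in the medium, by Griess reaction. 1400W was the positive control. Results are mean ± SD, n = 3.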
# Neutrophil [9] = assay: Inhibition of 3 nM PMA-stimulated superoxide anion generation in rat neutrophils; assay type: functional, cell-based; conditions: for IC50: Rattus norvegicus, Neutrophil; outline: as §3
# Neutrophil [10] = assay: Inhibition of 1 uM fMLP-stimulated beta-Glucuronidase release from rat neutrophils; assay type: functional, cell-based; conditions: for IC50: Rattus norvegicus, Neutrophil; outline: as §2
# MCF7 [11] = assay: Induction of apoptosis in MCF7 cells assessed as subG1-phase accumulation at 52 uM after 72 hrs; assay type: functional, Homo sapiens
# Outline: (§4)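 MCF-7 cells were exposed to compound and washed with PBS at each time point. They were fixed in 4% paraformaldehyde/PBS (pH 7.4) for 30 min at room temperature, then permeabilized in 0.1% Triton X-100/0.1% sodium citrate for 2 min at 4 °C. PI staining followed for 30 min at 37 °C. FACScan flow cytometry counted ≥5000 cells. Apoptosis is the sub-G1 DNA fraction; controls received medium; three independent experiments.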
# MCF7 [12] = assay: Induction of apoptosis in MCF7 cells assessed as subG1-phase accumulation at 8.7 uM after 48 hrs; assay type: functional, Homo sapiens; outline: as §4
# MCF7 [13] = assay: Induction of apoptosis in MCF7 cells assessed as subG1-phase accumulation at 52 uM after 24 hrs; assay type: functional, Homo sapiens; outline: as §4
# MCF7 [14] = assay: Induction of apoptosis in MCF7 cells assessed as subG1-phase accumulation at 8.7 uM after 72 hrs; assay type: functional, Homo sapiens; outline: as §4
# MCF7 [15] = assay: Induction of apoptosis in MCF7 cells assessed as subG1-phase accumulation at 34.7 uM after 72 hrs; assay type: functional, Homo sapiens; outline: as §4
# MCF7 [16] = assay: Induction of apoptosis in MCF7 cells assessed as subG1-phase accumulation at 34.7 uM after 48 hrs; assay type: functional, Homo sapiens; outline: as §4
# MCF7 [17] = assay: Induction of apoptosis in MCF7 cells assessed as subG1-phase accumulation at 34.7 uM after 24 hrs; assay type: functional, Homo sapiens; outline: as §4
# MCF7 [18] = assay: Induction of apoptosis in MCF7 cells assessed as subG1-phase accumulation at 8.7 uM after 24 hrs; assay type: functional, Homo sapiens; outline: as §4
# MCF7 [19] = assay: Induction of apoptosis in MCF7 cells assessed as subG1-phase accumulation at 52 uM after 48 hrs; assay type: functional, Homo sapiens; outline: as §4
Structure (SMILES),IC50 (MCF7 [1]) [µM],IC50 ([2]; read-out: IC50) [µM],IC50 [3] [µM],IC50 (Neutrophil [4]) [µM],IC50 (RAW [5]) [µM],IC50 (HT-29) [µM],IC50 (Neutrophil [6]) [µM],IC50 (A549) [µM],IC50 [7] [µM],IC50 (RAW [8]) [µM],Inhibition (Neutrophil [9]) [%],IC50 (Neutrophil [9]) [µM],IC50 (Neutrophil [10]) [µM],other results
COc1ccc(OC)c(C(=O)/C=C/c2cccs2)c1,3.8,> 30,8.4,14.6,> 30,13.3,> 30,11,> 30,> 10,7.9,> 30,> 30,Inhibition [2]: 0.8%; Inhibition (RAW [5]): 5.9%; Inhibition (Neutrophil [6]): 47.2%; Inhibition [7]: -4.6%; Inhibition (RAW [8]): 49.8%; Inhibition (Neutrophil [10]): 38.5%
COc1ccc(OC)c(C(=O)/C=C/c2ccsc2)c1,3.7,,5.7,,,5.3,,3.8,,,,,,
COc1ccc(OC)c(C(=O)/C=C/c2ccco2)c1,10.5,> 30,19,8.3,4.6,24.8,3,27.9,18.4,5.7,49.1,> 30,6.2,
COc1ccc(OC)c(C(=O)/C=C/c2ccoc2)c1,18.2,,12,,,21.3,,22.1,,,,,,
COc1ccc(OC)c(C(=O)/C=C/c2ccc(C)o2)c1,10.3,,26.5,17.8,> 10,43,> 30,51.5,> 30,> 10,39,> 30,22.2,Inhibition [2]: 17.5%; IC50 [2]: > 30 µM; Inhibition (RAW [5]): -10.5%; Inhibition (Neutrophil [6]): 48.1%; Inhibition [7]: 12.7%; Inhibition (RAW [8]): 29.5%
COc1ccc(OC)c(C(=O)/C=C/c2ccc(C)s2)c1,2.6,> 30,3.4,> 30,> 30,1.8,> 30,4.5,> 30,6.7,-11.9,> 30,> 30,Activity (MCF7 [11]): 63.79%; Inhibition [2]: 43.5%; Inhibition (Neutrophil [4]): 37.4%; Inhibition (RAW [5]): 46%; Activity (MCF7 [12]): 16.39%; Activity (MCF7 [13]): 5.09%; Activity (MCF7 [14]): 41.61%; Activity (MCF7 [15]): 62.4%; Inhibition (Neutrophil [6]): 49.1%; Inhibition [7]: -2.7%; Activity (MCF7 [16]): 18.68%; Activity (MCF7 [17]): 4.05%; Inhibition (Neutrophil [10]): 45.6%; Activity (MCF7 [18]): 7.52%; Activity (MCF7 [19]): 21.23%
COc1ccc(OC)c(C(=O)/C=C/c2sccc2C)c1,7.6,,16.7,,,19.4,,22.2,,,,,,
COc1ccc(OC)c(C(=O)/C=C/c2ccc(OC/C=C/c3ccccc3)cc2)c1,19,> 30,17.3,> 30,> 30,26.3,> 10,39.8,> 30,> 30,4.1,> 10,> 30,Inhibition [2]: 0.3%; Inhibition (Neutrophil [4]): 33.1%; Inhibition (RAW [5]): 15%; Inhibition (Neutrophil [6]): -71.9%; Inhibition [7]: -11.2%; Inhibition (RAW [8]): 27.9%; Inhibition (Neutrophil [10]): 18.8%
COc1ccc(OC)c(C(=O)/C=C/c2ccc(OC(=O)/C=C/c3ccc(C)cc3)cc2)c1,12.6,,29,,,16.4,,29.7,,,,,,
COc1ccc(/C=C/C(=O)Oc2ccc(/C=C/C(=O)c3cc(OC)ccc3OC)cc2)cc1,4.1,,42.6,,,23,,60.4,,,,,,
COc1ccc(OC)c(C(=O)/C=C/c2ccc(Br)o2)c1,11,> 30,11,> 30,> 30,15.2,19.7,14.9,> 30,12.8,-2.2,> 30,> 30,Inhibition [2]: 6.3%; Inhibition (Neutrophil [4]): 33.4%; Inhibition (RAW [5]): 35.6%; Inhibition [7]: -13.3%; Inhibition (Neutrophil [10]): 36.9%
COc1ccc(OC)c(C(=O)/C=C/c2ccc(OC(=O)/C=C/c3cc(OC)c(OC)c(OC)c3)cc2)c1,6.4,,23.2,,,23.8,,36.7,,,,,,
CC(=N)NCc1cccc(CN)c1 [1400W],,,,,,,,,,5.2,,,,
CC(=O)O[C@H](CC=C(C)C)C1=CC(=O)c2c(O)ccc(O)c2C1=O [ACETYLSHIKONIN],,2,,,,,,,2.2,,,,,
c1ccc2c(c1)[I+]c1ccccc1-2 [DIPHENYLENEIODONIUM CHLORIDE],,,,,,,5.8,,,,,3.3,,
O=c1[nH]cc(F)c(=O)[nH]1 [FLUOROURACIL],1.5,,0.6,,,0.6,,3.1,,,,,,
O=c1c(-c2ccc(O)cc2)coc2cc(O)cc(O)c12 [GENISTEIN],,,,,18.1,,,,,,,,,
CN1CCN(CCCN2c3ccccc3Sc3ccc(C(F)(F)F)cc32)CC1 [TRIFLUOPERAZINE],,,,12.7,,,,,,,,,13.2,
